Assay results as given in ChEMBL document CHEMBL1817588, “Design and synthesis of 1,3-biarylsulfanyl derivatives as new anti-breast cancer agents” (Bioorg Med Chem, 2011).
pIC50: −log10 of the molar value. Active and inactive are the calls of the source. The rule behind the calls is not given here.

How the values were obtained:
MCF7 = assay: Antiproliferative activity against human MCF7 cells expressing estrogen receptor after 48 hrs by MTT assay; assay type: functional, cell-based; settings: MCF7, 48 h
Outline: (§1)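 Cells seeded at 1×10^4/well in DMEM with 10% FBS for 24 h at 37 °C, then exposed to compounds for 48 h. MTT (5 mg/mL) added for 4 h. Formazan dissolved in DMSO and absorbance read at 540 nm. Routine culture used DMEM with 10% FBS, 5% CO2, reduced to 2% FBS for growth inhibition.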

Ishikawa [1] = assay: Antiproliferative activity against human Ishikawa cells expressing estrogen receptor at 50 uM after 48 hrs by MTT assay; assay type: functional, cell-based
HEK293 [2] = assay: Antiproliferative activity against human HEK293 cells at 50 uM after 48 hrs by MTT assay; assay type: cell-based; settings: hek293, 48 h
MDA-MB-231 = assay: Antiproliferative activity against estrogen receptor-deficient human MDA-MB-231 cells […] after 48 hrs by MTT assay; assay type: functional, cell-based; settings: MDA-MB-231, 48 h; outline: as §1
Rattus norvegicus [3] = species on record: Rattus norvegicus; assay: Displacement of [3H]-estradiol from estrogen receptor in rat uteri after 18 hrs by scintillation counting relative to 17beta-estradiol
Outline: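 Cytosol from uteri of immature 20–21-day-old rats, in TEA buffer pH 7.4 (10 mM Tris, 1.5 mM EDTA, 0.02% azide). Incubated in triplicate with fixed 3H-estradiol ± competitor (DMF ≤5% final) for 18 h at 4 °C. Free ligand removed with dextran-coated charcoal (15 min, 800g 10 min), then supernatant counted. RBA taken at 50% inhibition from the bound-versus-log concentration plot.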

Ishikawa [4] = assay: Antiproliferative activity against human Ishikawa cells expressing estrogen receptor after 48 hrs by MTT assay; assay type: functional, cell-based; outline: as §1
Rattus norvegicus [5] = assay: Estrogenic activity in Sprague-Dawley rat assessed as increase in uterine weight administered as po daily once for 3 days relative to control; assay type: functional; design: concentration or dose not given beside the values
Outline: (§2)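 Immature female Sprague-Dawley rats given oral dosing once daily for 3 days on days 28–30 of age. Antiestrogenic arm co-dosed ethynylestradiol 0.02 mg/kg in 10% ethanol-water. Autopsy 24 h after last dose (day 31). Uterus excised, blotted and weighed, with vaginal opening and cornification also scored. Inhibition computed as (E − T)×100/E versus ethynylestradiol alone. Estrogenic gain expressed as percent increase over vehicle control.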

Bone [6] = assay: Antiosteoporotic activity in Sprague-Dawley rat [45Ca] pre-labeled bone assessed as inhibition of PTH-induced bone resorption after 96 hrs relative to control
Rattus norvegicus [7] = assay: Antiimplantation activity in Sprague-Dawley albino rat at 20 mg/kg, po after 10 days; assay type: functional
Outline: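 Sperm-positive adult Sprague-Dawley females (180–220 g) mated with proven-fertile males. Compounds given orally as a gum acacia suspension on days 1–5 post-coitum, 5–7 animals per group. Vehicle-only group served as control.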

Rattus norvegicus [8] = assay: Antiestrogenic activity in Sprague-Dawley rat assessed as inhibition of uterine weight gain administered as po daily once for 3 days relative to 17alpha-ethynylestradiol; assay type: functional; outline: as §2
Bone [9] = assay: Antiosteoporotic activity in Sprague-Dawley rat [45Ca] pre-labeled bone assessed as inhibition of PTH-induced bone resorption after 96 hrs
HEK293 [10] = assay: Antiproliferative activity against human HEK293 cells after 48 hrs by MTT assay; assay type: cell-based; settings: HEK293, 48 h; outline: as §1
Bone marrow cell [11] = assay: Osteoclastogenesis activity in BALB/c mouse bone marrow cells assessed as inhibition of MCSF-induced RANK gene expression at 1 uM after 7 days by RT-PCR analysis; assay type: functional, cell-based
Outline: (§3)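 Bone marrow from long bones of 4–6-week-old Balb/c mice, plated overnight in α-MEM with 10% FBS and M-CSF. Nonadherent cells then cultured with RANKL 50 ng/ml and M-CSF 10 ng/ml plus test agent 1 µM, medium changed every 2 d for 7 d. TRAP and RANK mRNA measured by qPCR after Trizol RNA extraction, expressed as fold change over vehicle.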

Bone marrow cell [12] = assay: Osteoclastogenesis activity in BALB/c mouse bone marrow cells assessed as inhibition of RANK-induced RANK gene expression at 1 uM after 7 days by RT-PCR analysis; assay type: functional, cell-based; outline: as §3
Bone marrow cell [13] = assay: Osteoclastogenesis activity in BALB/c mouse bone marrow cells assessed as inhibition of RANK-induced TRAP gene expression at 1 uM after 7 days by RT-PCR analysis; assay type: functional, cell-based; outline: as §3
Bone marrow cell [14] = assay: Osteoclastogenesis activity in BALB/c mouse bone marrow cells assessed as inhibition of MCSF-induced TRAP gene expression at 1 uM after 7 days by RT-PCR analysis; assay type: functional, cell-based; outline: as §3

| pIC50 (MCF7) | pIC50 (MDA-MB-231) | RBA (Rattus norvegicus [3]) | SMILES | Activity (Ishikawa [1]) | Activity (HEK293 [2]) | pIC50 (Ishikawa [4]) | Activity (Rattus norvegicus [5]) | inhibition (INH) (Bone [6]) | Activity (Rattus norvegicus [7]) | inhibition (INH) (Rattus norvegicus [8]) | T/C (Bone [9]) | pIC50 (HEK293 [10]) | inhibition (Bone marrow cell [11]) | inhibition (Bone marrow cell [12]) | inhibition (Bone marrow cell [13]) | inhibition (Bone marrow cell [14]) |
| --- | --- | --- | --- | --- | --- | --- | --- | --- | --- | --- | --- | --- | --- | --- | --- | --- |
| 4.74 | 4.55 |  | COc1ccc(C(=O)CC(Sc2ccc(C)cc2)c2ccc(OC)cc2)cc1 (centres undefined) | inactive | Non-toxic |  |  |  |  |  |  |  |  |  |  |  |
| < 4.30 | 4.57 | 0.157% | CN(C)CCOc1ccc(C(=O)CC(Sc2ccccc2)c2ccccc2)cc1 (centres undefined) |  | Non-toxic | 4.70 | 174% | 13.7% | inactive | 12% | 0.863 |  |  |  |  |  |
| 4.48 | 4.40 | 0.175% | CCSC(CC(=O)c1ccc(OCCN2CCCCC2)cc1)c1ccccc1 (centres undefined) |  | Non-toxic | 4.55 | 134% | 5.5% | inactive | 7% | 0.947 |  |  |  |  |  |
| 4.54 | 4.57 | 0.67% | O=C(CC(Sc1ccc(O)cc1)c1ccccc1)c1ccc(OCCN2CCCC2)cc1 (centres undefined) |  |  | 4.80 | 101% | 9.8% | 60% | 18% | 0.902 | 4.56 |  |  |  |  |
| 4.57 | 4.42 | 0.246% | CCSC(CC(=O)c1ccc(OCCN(C)C)cc1)c1ccccc1 (centres undefined) | inactive |  |  | 212% | 5.6% | inactive | 4% | 0.944 | 4.48 |  |  |  |  |
| 4.77 | 4.51 | 2.21% | COc1ccc(C(=O)CC(Sc2ccccc2)c2ccc(OC)cc2)cc1 (centres undefined) |  |  | 4.80 | 187% | 39% | inactive | 16% | 0.61 | 4.42 | Active | Active | Active | Active |
| 4.60 | < 4.30 | 5.15% | O=C(CC(Sc1ccc(O)cc1)c1ccc(O)cc1)c1ccc(OCCN2CCCC2)cc1 (centres undefined) |  |  | 4.76 | 111% | 6.6% | inactive | 24% | 0.934 | 4.54 |  |  |  |  |
| 4.62 | 4.24 | 1.25% | O=C(CC(Sc1ccccc1)c1ccccc1)c1ccccc1 (centres undefined) |  |  | 4.70 | 185% | 43.8% | inactive | 16% | 0.562 |  | Active | Active | Active | Active |
| < 4.30 | 4.55 | 0.245% | Cc1ccc(SC(CC(=O)c2ccc(OCCN(C)C)cc2)c2ccccc2)cc1 (centres undefined) | inactive | Non-toxic |  | 76% | 15.5% | inactive | 8% | 0.845 |  |  |  |  |  |
| 5.02 | 4.78 | 5.27% | O=C(CC(Sc1ccc(O)cc1)c1ccccc1)c1ccc(OCCN2CCCCC2)cc1 (centres undefined) |  |  | 4.79 | 58% | 21.3% | 100% | 34% | 0.787 | 4.12 |  |  |  |  |
| 4.91 | 4.72 | 4.47% | O=C(CC(Sc1ccc(O)cc1)c1cccc(O)c1)c1ccc(OCCN2CCCCC2)cc1 (centres undefined) |  |  | 4.77 | 79% | 18.8% | 100% | 31% | 0.812 | 4.18 |  |  |  |  |
| 4.57 | < 4.30 | 0.191% | CCSC(CC(=O)c1ccc(OCCN2CCCC2)cc1)c1ccccc1 (centres undefined) |  |  | < 4.30 | 152% | 3.7% | 100% | 9% | 0.963 | 4.53 |  |  |  |  |
| 4.68 | 4.47 | 2.67% | COc1ccc(C(CC(=O)c2ccccc2)Sc2ccccc2)cc1 (centres undefined) |  |  | 4.59 | 192% | 21.6% | inactive | 18% | 0.784 |  | Active | Active | Active | Active |
